IDE act: human IDE activators in live cells, primary screen, fluorescence polarization, HEK cells, FAbeta-B substrate. hit rate 0.073% among 340,000. Insulin-degrading enzyme (Homo sapiens), P14735. activation, % at 5.96 µM. FAbeta-B cleavage; 0% vehicle, 100% cell-free pure enzyme wells;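 active means activation above the mean of all tested compounds plus 3 SD, set per screening campaign, cut at about 17% in these data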
Target sequence (P14735 whole entry, looked up): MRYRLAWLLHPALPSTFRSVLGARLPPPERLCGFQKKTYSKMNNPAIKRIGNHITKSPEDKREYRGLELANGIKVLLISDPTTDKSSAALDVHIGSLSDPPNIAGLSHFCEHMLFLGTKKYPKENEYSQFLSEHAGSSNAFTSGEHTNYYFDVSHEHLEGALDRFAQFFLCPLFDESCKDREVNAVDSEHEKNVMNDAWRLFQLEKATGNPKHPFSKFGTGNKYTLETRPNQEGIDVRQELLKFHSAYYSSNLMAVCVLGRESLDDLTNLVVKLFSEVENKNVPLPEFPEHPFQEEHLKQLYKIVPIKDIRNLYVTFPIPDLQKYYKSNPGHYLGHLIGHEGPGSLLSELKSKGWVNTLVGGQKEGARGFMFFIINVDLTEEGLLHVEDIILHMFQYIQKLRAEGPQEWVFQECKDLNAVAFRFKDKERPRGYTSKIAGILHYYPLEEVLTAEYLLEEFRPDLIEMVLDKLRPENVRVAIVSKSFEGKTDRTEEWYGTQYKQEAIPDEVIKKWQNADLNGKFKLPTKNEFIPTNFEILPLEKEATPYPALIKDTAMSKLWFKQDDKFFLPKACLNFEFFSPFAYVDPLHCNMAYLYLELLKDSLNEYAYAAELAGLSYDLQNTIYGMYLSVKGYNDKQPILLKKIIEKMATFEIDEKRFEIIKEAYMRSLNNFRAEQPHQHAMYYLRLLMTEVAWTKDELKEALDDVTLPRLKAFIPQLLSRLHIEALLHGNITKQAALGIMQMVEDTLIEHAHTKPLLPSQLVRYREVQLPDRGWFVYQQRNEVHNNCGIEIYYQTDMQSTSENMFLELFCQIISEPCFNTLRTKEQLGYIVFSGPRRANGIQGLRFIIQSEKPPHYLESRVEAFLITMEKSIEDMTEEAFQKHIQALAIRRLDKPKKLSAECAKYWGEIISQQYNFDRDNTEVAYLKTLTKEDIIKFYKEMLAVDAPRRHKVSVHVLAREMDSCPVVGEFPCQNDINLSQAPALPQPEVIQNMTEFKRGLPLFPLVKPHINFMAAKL
TPT1 inhibitor: Candida albicans TPT1 enzyme inhibitors, primary screen, biochemical, fluorescence polarization | tRNA 2'-phosphotransferase TPT1 (Candida albicans SC5314) | recombinant caTPT1, FP RNA substrate dephosphorylation | inhibition, % at 5 µM | hit rate 0.81% among 300,000;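 active means inhibition above the mean of all tested compounds plus 3 SD, set per screening campaign, cut at about 24% in these data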;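 further: plate controls were DMSO alone for no effect and ferristatin control at 100 nM for full effect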
CSN deneddyl inh: inhibitors of CSN-mediated cullin deneddylation, primary screen, biochemical, fluorescence polarization, uHTS; hit rate 0.38% among 360,000; Purified CSN, SCF-Nedd8-OG deneddylation; AID 651999, 2013; inhibition, % at 12.5 µM; COP9 signalosome complex subunit 5 (Homo sapiens), Q92905;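 active means pattern-corrected inhibition above about 35%, with an unprinted fluorescence ratio check between 0.5 and 1.5, limit read from the data, passing the limit was not always enough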;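 further: 0% = enzyme with substrate and 100% = substrate without enzyme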
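Assay system: purified human Csn5 enzyme expressed in HEK293T cells; Input: 0.24 nM Csn5 enzyme, final concentration; Reagent: 10 nM SCFSkp2-Nedd8OG; Compound dosing: 12.5 µM single point; Times: reaction 90 min, room temperature; Technique: fluorescence polarization readout.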
IDE cell inh: human IDE inhibitors in live cells, primary screen, fluorescence polarization, HEK cells, FAbetaB substrate | FAbetaB cleavage | Insulin-degrading enzyme (Homo sapiens), P14735 | hit rate 0.41% among 320,000 | inhibition, % at 5.59 µM | AID 434962, 2010;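 active means percent inhibition above the average of all tested compounds plus 3 SD, set per screening campaign, cut at about 16% in these data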;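 further: IDE supplied by intact live HEK cells; FP after avidin binding of uncleaved biotin substrate so inhibition keeps polarization high; 0% = DMSO wells and 100% = 60 µM reference IDE inhibitor Ii1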
TbMetRS inhib: T. brucei MetRS inhibitors, primary screen, biochemical, luminescence; purified T. brucei MetRS, ATP depletion, Kinase-Glo luminescence; methionyl-tRNA synthetase (Trypanosoma brucei brucei); hit rate 0.4% among 360,000; inhibition, % at 11.9 µM;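 active means inhibition above a per-plate cutoff of the control wells' mean inhibition plus 3 SD, cut at about 5.5% in these data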;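 further: 0% = DMSO wells median and 100% = median of wells with control inhibitor compound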
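System: purified T. brucei MetRS enzyme / Detection: Kinase-Glo luciferase luminescence reporting remaining unconsumed ATP / Medium: HEPES buffer with MgCl2, KCl, DTT, spermine, BSA, pyrophosphatase / Replication: singlicate, one well per compound / Evaluation: percent inhibition relative to median high and low control wells / Schedule: 2 h aminoacylation at 25 °C after 15 min preincubation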
HNF4A DNA FP: change in binding of human HNF4A to DNA, primary screen, biochemical, fluorescence polarization, FITC-DNA. Hepatocyte nuclear factor 4-alpha (Homo sapiens), P41235. 1 h. activity change, % at 10 µM. hit rate 0.3% among 360,000. AID 1224865, 2016; in the data active means activity change above about 30%, passing the limit was not always enough
TbMetRS confirm: T. brucei MetRS inhibitors, confirmation, biochemical, luminescence. shares compounds with TbMetRS inhib. T. brucei MetRS enzyme, luminescence (ATP depletion). inhibition, % at 11.9 µM. hit rate 93% among 1,400. AID 624412, 2012; in the data active means inhibition above about 7%
Jurkat tox: Jurkat T cell cytotoxicity, cytotoxicity control for T. brucei MetRS inhibitor project, luminescence, high throughput. shares compounds with TbMetRS inhib. Jurkat cells viability, ATP luminescence. inhibition, % at 8.3 µM. hit rate 12% among 1,400; in the data active means inhibition above about 15%;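 further: 0% = vehicle and 100% = reference inhibitor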
TbMetRS FP orth: T. brucei MetRS inhibitors, orthogonal assay for T. brucei MetRS inhibitor project, biochemical, fluorescence polarization. shares compounds with TbMetRS inhib. purified T. brucei MetRS. hit rate 44% among 1,400. inhibition, % at 11.9 µM. AID 651607, 2012; in the data active means inhibition above about 17%;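 further: 0% = vehicle wells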
* hit, by the source's call; / = not tested or not shown. Compounds with a hit are over-represented: about 1.7% of the library has one in this group of screens.

SMILES	IDE act	TPT1 inhibitor	CSN deneddyl inh	IDE cell inh	TbMetRS inhib	HNF4A DNA FP	TbMetRS confirm	Jurkat tox	TbMetRS FP orth
COc1ccc(-c2coc3c(C(=O)Nc4cccc(C(C)=O)c4)cccc23)c(C)c1	/	/	-0.8	/	7.6*	0.1	1.5	7.9	21.5*
Cn1c(-c2c(N)n(CCCc3ccccc3)c3nc4ccccc4nc23)nc2ccccc21	9.5	/	9.5	/	-1.2	17.2	/	/	/
CC(=O)c1ccc(S(=O)(=O)N(C)CCCC(=O)NCc2ccc3c(c2)OCO3)cc1	-0.8	/	-4.8	/	0.2	-0.3	/	/	/
O=C(CSc1nnc(SCc2cccc3ccccc23)s1)N=Nc1c(O)[nH]c2ccccc12	/	-1.9	/	1.6	/	/	/	/	/
NN(CCO)C(=S)Nc1ccc(Cl)cc1	6.3	1.7	-1.3	4.7	-0.7	-0.7	/	/	/
O=S(=O)(c1ccccc1)c1nc(Nc2cccc(O)c2)sc1Cl	0.3	5.4	-7.6	-1.6	10.5*	-1.1	19.6*	18.4*	5.8
COc1ccc(-c2[nH]ncc2/C=N/NC(=O)c2ccncc2)c(OC)c1	4.8	3.4	6.0	-6.7	-0.3	4.4	/	/	/
Cc1cc(Cl)ccc1OCc1cn2cccnc2n1	2.6	-2.1	-7.4	-3.2	11.4*	0.7	21.3*	4.8	1.8
CCOC(=O)c1ccc2c(c1)NCc1cccc(OC)c1O2	0.4	-1.2	2.7	0.3	5.8*	-3.2	10.8*	10.9	9.3
CN(CC(=O)Nc1ccc(Cl)cc1)C(=O)CCC1CCCC1	-4.2	1.1	-2.0	0.5	6.7*	0.6	52.4*	6.6	20.0*
Cc1nnc(Nc2ccc(C(=O)O)cc2)[nH]c1=O	2.7	-1.8	-9.4	0.6	6.8*	-0.4	14.3*	-0.4	2.7
COc1ccccc1NC(=O)Nc1ccnn1C1CCN(C(=O)C2CCOC2)CC1 (stereo not given)	/	/	0.5	/	-0.2	-0.1	/	/	/
O=C(NCc1cccnc1)c1csc([C@@H]2O[C@H](CO)[C@H](O)[C@H](O)[C@H]2O)n1	/	/	-0.4	/	0.2	1.5	/	/	/
Cc1cc(NC(=O)Cc2ccsc2)ccc1Br	2.4	1.1	3.6	-4.9	-1.1	5.7	/	/	/
Cc1ccc(Cn2nnnc2CN2CCC(c3nc4ccc(Cl)cc4[nH]3)CC2)cc1	-5.6	0.0	5.3	1.4	21.2*	2.6	35.5*	42.8*	12.4
O=C(O)c1ccc(S(=O)(=O)/N=C2\C=C(Nc3ccccc3F)C(=O)c3ccccc32)cc1	-1.9	-5.8	27.1	5.8	9.2*	0.0	14.7*	90.6*	5.5
O=C1NC(=S)S/C1=C\c1cc(Cl)ccc1Cl	6.5	/	9.2	/	0.0	-1.3	/	/	/
O=C(CSc1nnc(Nc2ccccc2)s1)Nc1ccc(S(=O)(=O)N2CCOCC2)cc1	-0.6	-2.9	8.3	-1.0	13.2*	0.5	29.0*	12.3	19.1*
Cc1cc(NS(=O)(=O)c2ccc(NC(=O)CSc3nc4ncc(Br)cc4[nH]3)cc2)nc(C)n1	6.2	0.1	4.7	-8.6	6.1*	-0.6	14.3*	-4.3	8.4
N=c1n(Cc2ccccc2)c2ccccc2n1CC(O)COc1ccc(Cl)cc1Cl (stereo not given)	20.4*	/	-7.0	/	10.3*	-0.4	18.5*	76.7*	8.9
Nc1nc(N)c(-c2cccc(C(F)(F)F)c2)c(Cc2cccc(C(F)(F)F)c2)n1	-3.7	/	-1.7	/	15.9*	0.1	60.1*	-6.3	34.2*
C=CCn1c(=O)/c(=C2/SC(C)=C(C)N2CC)s/c1=C1/C(=O)N(CC)C(=S)N1c1ccccc1	5.7	6.0	-1.4	-0.6	-1.3	7.5	/	/	/
COc1ccc(C(=O)Nc2ccc(S(=O)(=O)Nc3cnc4ccccc4n3)cc2)cc1	3.0	-0.1	1.8	-0.7	0.0	1.5	/	/	/
O=C1CC(c2nc3ccccc3[nH]2)CN1c1cccc(C(F)(F)F)c1 (stereo not given)	1.9	-2.8	-3.0	4.9	20.8*	1.2	26.8*	5.6	9.9
O=[N+]([O-])c1ccc2c(c1)-c1ccccc1C2=NO	0.2	/	1.9	/	-0.3	7.3	/	/	/
SMILES	IDE act	TPT1 inhibitor	CSN deneddyl inh	IDE cell inh	TbMetRS inhib	HNF4A DNA FP	TbMetRS confirm	Jurkat tox	TbMetRS FP orth
O=C(/C(=C/c1ccc(Cl)cc1)c1nc2ccccc2[nH]1)c1ccccc1	0.4	-2.9	0.1	1.1	6.6*	4.1	2.6	97.5*	4.5
Cc1ccc2[nH]cc(S(=O)(=O)c3ccc(F)cc3)c(=O)c2c1	5.4	3.2	4.4	-1.8	28.6*	2.2	41.1*	-0.2	15.7
Cc1ccc(Cl)cc1N1CCN(C(=O)CCCn2c(=O)c3cccn3c3cccnc32)CC1	-2.4	-1.7	3.6	2.7	0.1	0.7	/	/	/
Nc1ncnc2nc(SCCOc3ccc(Cl)cc3)[nH]c12	4.3	-2.0	-5.8	2.0	5.7*	2.8	14.2*	-12.4	1.9
O=C(COC(=O)c1ccc([N+](=O)[O-])cc1)Nc1ccccc1C(=O)NC1CC1	3.1	/	-5.5	-1.0	0.2	2.5	/	/	/
C/C(CC(=O)Nc1cccc(Br)c1)=N\NC(=O)c1ccc(O)cc1O	-2.3	-3.7	-3.3	2.1	27.0*	-0.6	98.4*	1.3	80.2*
CCCC(C(=O)O)n1c(O)c(C=C2N=c3ccccc3=N2)sc1=S (stereo not given)	2.2	2.2	8.6	5.5	5.8*	4.6	33.3*	-5.8	10.1
COc1ccc(Cl)cc1N1CC(c2nc3ccccc3[nH]2)CC1=O (stereo not given)	0.9	-1.5	1.8	-2.5	5.7*	1.3	10.1*	12.1	5.0
O=C(O)c1ccc(-c2nnn(Cc3cccc(C(F)(F)F)c3)n2)cc1	1.6	-2.6	5.0	0.1	0.1	4.6	/	/	/
Cc1ccc2nc(SCC(=O)Nc3ccc(F)c([N+](=O)[O-])c3)[nH]c2c1	-5.1	-3.0	-17.1	0.2	39.1*	-2.0	49.8*	19.4*	26.6*
Cc1ccc(Nc2nnc(SCC(=O)Nc3ccc(S(=O)(=O)N4CCOCC4)cc3)s2)cc1	1.7	-1.0	5.8	-4.7	8.5*	-0.6	14.9*	4.5	14.0

Bioassay records deposited in PubChem BioAssay by several laboratories.
